Data on 14 compounds can be found in ChEMBL document CHEMBL1212756, “Klebsiella pneumoniae AcrAB efflux pump contributes to antimicrobial resistance and virulence” (2010).

Assay [1] concerns Klebsiella pneumoniae. As to the kind of experiment: Antimicrobial activity against rifampin resistant Klebsiella pneumoniae 52deltaacrB containing isogenic acrB knockout assessed as growth inhibition by Etest method. In kind it is functional. An outline of the steps: (§1)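 MICs were read from Etest strips following the manufacturer's instructions. The parent strain is a spontaneous rifampin-resistant mutant of clinical isolate 52145 (serotype O1:K2), grown in LB at 37°C. The acrB and acrR knockouts were made from it by insertion-duplication via homologous recombination with plasmid pFS100.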

The subject of assay [2] is Klebsiella pneumoniae. Put plainly: Antimicrobial activity against rifampin resistant Klebsiella pneumoniae 52deltaacrR containing isogenic acrR knockout assessed as growth inhibition by Etest method. In kind it is functional. An outline of the steps: as §1
Assay [3] has as its system Klebsiella pneumoniae. Put plainly: Antimicrobial activity against rifampin resistant Klebsiella pneumoniae 52145R assessed as growth inhibition by Etest method. In kind it is functional. An outline of the steps:
as §1

The subject of assay [4] is Klebsiella pneumoniae. As to the kind of experiment: Antimicrobial activity against rifampin resistant Klebsiella pneumoniae 52145R assessed as growth inhibition at 0.1 ug/ml in presence of 50 uM uncoupler CCCP by Etest method. In kind it is functional, organism-based. An outline of the steps:
(§2)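 Exponential-phase LB cultures (37°C) were harvested and resuspended at ca. 2.1 x 10^5 CFU/ml in 1% tryptone-PBS, pH 7.4. They were exposed to polymyxin B 0.1 µg/ml for 30 min at 37°C, either alone, after de-energizing with 50 µM CCCP, or with 0.4% glucose. Colony counts are given as % of unexposed cells, in duplicate on at least three occasions.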

The test system of assay [5] is Klebsiella pneumoniae. As to the kind of experiment: Antimicrobial activity against rifampin resistant Klebsiella pneumoniae 52145R assessed as growth inhibition at 0.1 ug/ml in presence of 50 uM uncoupler CCCP and glucose by Etest method. In kind it is functional, organism-based. Put shortly:
as §2

Assay [6] has as its system Klebsiella pneumoniae. Put plainly: Antimicrobial activity against rifampin resistant Klebsiella pneumoniae 52deltaacrB containing isogenic acrB knockout assessed as growth inhibition at 0.1 ug/ml by Etest method. In kind it is functional, organism-based.

≈ marks a conversion by molar mass, not a printed value. Calls of active or inactive are those of the source. The calls are words filed in the database; no cut-off is given here.

The MIC is the lowest concentration found to suppress growth. For the compound `C[C@@H](O)[C@H]1C(=O)N2C(C(=O)O)=C(S[C@@H]3CN[C@H](C(=O)Nc4cccc(C(=O)O)c4)C3)[C@H](C)[C@H]12`, the MIC in the assay with Klebsiella pneumoniae [1], with Klebsiella pneumoniae [2] and in the assay with Klebsiella pneumoniae [3] was 0.012 µg/mL (≈ 0.0252 µM) in each case.
On to `CO/N=C(\C(=O)N[C@@H]1C(=O)N2C(C(=O)O)=C(COC(C)=O)CS[C@H]12)c1csc(N)n1` [CEFOTAXIME], for which the MIC with Klebsiella pneumoniae [1] amounted to 0.06 µg/mL (≈ 0.132 µM); in the assay with Klebsiella pneumoniae [2] it was 4 µg/mL (≈ 8.78 µM); with Klebsiella pneumoniae [3], 0.125 µg/mL (≈ 0.274 µM).
In the same order, the values of `CO[C@@]1(NC(=O)Cc2cccs2)C(=O)N2C(C(=O)O)=C(COC(N)=O)CS[C@@H]21` [CEFOXITIN] are 4 µg/mL (≈ 9.36 µM), 32 µg/mL (≈ 74.9 µM) and 8 µg/mL (≈ 18.7 µM).
In the same order, the values of `O=C(N[C@H](CO)[C@H](O)c1ccc([N+](=O)[O-])cc1)C(Cl)Cl` [CHLORAMPHENICOL] are 1 µg/mL (≈ 3.09 µM), 4 µg/mL (≈ 12.4 µM) and 2 µg/mL (≈ 6.19 µM).
Take `O=C(O)c1cn(C2CC2)c2cc(N3CCNCC3)c(F)cc2c1=O` [CIPROFLOXACIN]: the MIC in the assay on Klebsiella pneumoniae [1] stood at 0.008 µg/mL (≈ 0.0241 µM).
Turning to `CC[C@H]1OC(=O)[C@H](C)[C@@H](O[C@H]2C[C@@](C)(OC)[C@@H](O)[C@H](C)O2)[C@H](C)[C@@H](O[C@@H]2O[C@H](C)C[C@H](N(C)C)[C@H]2O)[C@](C)(O)C[C@@H](C)C(=O)[C@H](C)[C@@H](O)[C@]1(C)O` [ERYTHROMYCIN], the MIC is 8 µg/mL (≈ 10.9 µM) in the assay with Klebsiella pneumoniae [1], 32 µg/mL (≈ 43.6 µM) in the assay with Klebsiella pneumoniae [2] and 32 µg/mL (≈ 43.6 µM) in the assay with Klebsiella pneumoniae [3].
Take `C[C@@H](O)[C@H]1C(=O)N2C(C(=O)O)=C(SCCNC=N)C[C@H]12` [IMIPENEM ANHYDROUS]: the MIC in the assay on Klebsiella pneumoniae [1], with Klebsiella pneumoniae [2] and in the assay with Klebsiella pneumoniae [3] was 0.125 µg/mL (≈ 0.418 µM) throughout.
On to `C[C@H]1COc2c(N3CCN(C)CC3)c(F)cc3c(=O)c(C(=O)O)cn1c23.C[C@H]1COc2c(N3CCN(C)CC3)c(F)cc3c(=O)c(C(=O)O)cn1c23.O` [LEVOFLOXACIN], for which the MIC in the assay on Klebsiella pneumoniae [1] was 0.006 µg/mL; in the assay with Klebsiella pneumoniae [2], 0.19 µg/mL; with Klebsiella pneumoniae [3], 0.09 µg/mL.
Consider `C[C@@H](O)[C@H]1C(=O)N2C(C(=O)O)=C(S[C@@H]3CN[C@H](C(=O)N(C)C)C3)[C@H](C)[C@H]12` [MEROPENEM], for which the MIC in the assay with Klebsiella pneumoniae [1], in the assay on Klebsiella pneumoniae [2] and in the assay with Klebsiella pneumoniae [3] was 0.03 µg/mL (≈ 0.0782 µM) throughout.
As to `CCn1cc(C(=O)O)c(=O)c2ccc(C)nc21` [NALIDIXIC ACID], the MIC is 0.5 µg/mL (≈ 2.15 µM) in the assay on Klebsiella pneumoniae [1], 8 µg/mL (≈ 34.4 µM) in the assay on Klebsiella pneumoniae [2] and 4 µg/mL (≈ 17.2 µM) with Klebsiella pneumoniae [3].
For `CN(C)[C@@H]1C(O)=C(C(N)=O)C(=O)[C@@]2(O)C(O)=C3C(=O)c4c(O)cccc4[C@@](C)(O)[C@H]3C[C@@H]12` [TETRACYCLINE], in that order: 0.25 µg/mL (≈ 0.563 µM), 4 µg/mL (≈ 9 µM) and 2 µg/mL (≈ 4.5 µM).
In the same order, the values of `NC[C@H]1O[C@H](O[C@H]2[C@H](O)[C@@H](O[C@H]3O[C@H](CO)[C@@H](O)[C@H](N)[C@H]3O)[C@H](N)C[C@@H]2N)[C@H](N)C[C@@H]1O` [TOBRAMYCIN] are 0.125 µg/mL (≈ 0.267 µM), 0.25 µg/mL (≈ 0.535 µM) and 0.25 µg/mL (≈ 0.535 µM).
In the case of GENTAMICIN, the MIC with Klebsiella pneumoniae [1] stood at 0.06 µg/mL; in the assay on Klebsiella pneumoniae [2], 0.25 µg/mL; in the assay with Klebsiella pneumoniae [3] it was 0.25 µg/mL.
Consider POLYMYXIN B, for which the “growth inhibition (GI)” value with Klebsiella pneumoniae [4] and in the assay with Klebsiella pneumoniae [6] was “Active” each time. In addition, in the assay with Klebsiella pneumoniae [5], the “growth inhibition (GI)” value was “inactive”.
